# Data from ChEMBL document CHEMBL1125255, “Romazarit: a potential disease-modifying antirheumatic drug” (J Med Chem, 1991).
# Values joined by “and” are separate entries in the source; they are usually repeats but may differ in a detail not shown here. Equal entries are not always repeated. Active and inactive are the calls of the source. No cut-off for these calls is given here.
# How the values were obtained:
# Mononuclear cell line = assay: Inhibition of human PGE-2 production.; type: functional, cell-based
# In short: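 Human blood mononuclear cells from healthy volunteers stimulated with 2.5 μg/mL phytohaemagglutinin and incubated 24 h with compound (sodium salt). PGE2 measured by RIA.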
# [1] = Inhibition of prostaglandin synthetase in sheep seminal vesicle; parameters: species or system Ovis aries
# In short: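 Sheep seminal vesicle enzyme (2.5 mg/mL) preincubated 5 min at 30 °C with or without compound (sodium salt, aqueous) plus glutathione 1 mM and adrenaline 625 μM. Integrated prostaglandin/thromboxane peak area compared with the no-drug control.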
# Rattus norvegicus [2] = assay: Compound was evaluated in developing adjuvant arthritis model rats for its effect on paw edema.; type: functional; parameters: concentration or dose not given beside the values
# In short: (§1)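 Female Allen and Hanbury hooded rats, five per group. Right hind paw injected sc on day 0 with heat-killed M. tuberculosis in paraffin oil (5 mg/mL). Compounds given orally as sodium salts in water. Paw volumes of both hind paws measured days 1–4, 1 h after dosing. Percent inhibition taken from area under the curve of the between-paw volume difference.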
# Rattus norvegicus [3] = assay: Radiographic change was judged in the area of the talus joint, using an arbitrary scoring system upon termination of the test (14 days dosing of 1 mg/kg) in a model of type II collagen arthritis in the rat.; type: functional; details: 336 h
# In short: (§2)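 Type II collagen arthritis rats, eight per group, oral sodium salts daily from grouping (day 1). Hind limbs X-rayed post mortem. Tibia/talus and tarsus damage scored 0–3 per foot by two observers and averaged; left and right summed (max 6). Compared with arthritic controls by Mann–Whitney U test.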
# Rattus norvegicus [4] = assay: Radiographic change was judged in the area of the tarsus region, using an arbitrary scoring system upon termination of the test (14 days dosing of 1 mg/kg) in a model of type II collagen arthritis in the rat.; type: functional; details: 336 h; in short: as §2
# Rattus norvegicus [5] = species on record: Rattus norvegicus; assay: Percent decrease in serum haptoglobin evaluated in a developing adjuvant arthritis model rats; No significant effect
# [6] = Partition coefficient (logP); type: physicochemical; details: octanol/water
# In short: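 Compound dissolved in disodium hydrogen phosphate/citric acid buffer pH 7.4 and partitioned against equal volume octan-1-ol. Buffer-phase UV absorbance read before and after partitioning near λmax. P′ from the octanol:buffer absorbance ratio.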
# Rattus norvegicus [7] = assay: Hepatic effect assessed by increase in catalase levels after 14 days of dosing at 100 mg/kg orally.; type: functional
# In short: (§3)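 Type II collagen arthritis rats, eight per group, given oral sodium salts daily for 14 days. At termination liver homogenized in ice-cold 0.25 M sucrose and spun 2000 rpm 10 min. Catalase followed by decline in A240 from H2O2 breakdown, expressed as first-order rate constant K. Result given as % change versus normals.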
# Rattus norvegicus [8] = assay: Hepatic effect assessed by increase in liver weight after 14 days of dosing at 100 mg/kg orally.; type: functional
# In short: (§4)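 Type II collagen arthritis rats, eight per group, daily oral dosing as sodium salts in water for 14 days. Liver weight recorded at termination and expressed as percentage change versus normal animals.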
# Rattus norvegicus [9] = assay: Radiographic change was judged in the area of the talus joint, using an arbitrary scoring system upon termination of the test (14 days dosing of 100 mg/kg) in a model of type II collagen arthritis in the rat.; type: functional; details: 336 h; in short: as §2
# Rattus norvegicus [10] = assay: Radiographic change was judged in the area of the tarsus region, using an arbitrary scoring system upon termination of the test (14 days dosing of 100 mg/kg) in a model of type II collagen arthritis in the rat.; type: functional; details: 336 h; in short: as §2
# Rattus norvegicus [11] = species on record: Rattus norvegicus; assay: Percent decrease in serum haptoglobin evaluated in a developing adjuvant arthritis model rats.
# Rattus norvegicus [12] = assay: Hepatic effect assessed by increase in catalase levels after 14 days of dosing at 50 mg/kg orally.; type: functional; in short: as §3
# Rattus norvegicus [13] = assay: Hepatic effect assessed by increase in liver weight after 14 days of dosing at 50 mg/kg orally.; type: functional; in short: as §4
# Rattus norvegicus [14] = assay: Radiographic change was judged in the area of the talus joint, using an arbitrary scoring system upon termination of the test (14 days dosing of 50 mg/kg) in a model of type II collagen arthritis in the rat.; type: functional; details: 336 h; in short: as §2
# Rattus norvegicus [15] = assay: Radiographic change was judged in the area of the tarsus region, using an arbitrary scoring system upon termination of the test (14 days dosing of 50 mg/kg) in a model of type II collagen arthritis in the rat.; type: functional; details: 336 h; in short: as §2
# Rattus norvegicus [16] = assay: Compound was evaluated in developing adjuvant arthritis model rats for its effect on paw edema; No significant effect; type: functional, organism-based; in short: as §1
# Rattus norvegicus [17] = assay: Radiographic change was judged in the area of the talus joint, using an arbitrary scoring system upon termination of the test (0.5 mg/kg 1-5 days dosing,0.25 mg/kg 6-15 days dosing)in a model of type II collagen arthritis in the rat.; type: functional; in short: as §2
Structure (SMILES),Inhibition (Rattus norvegicus [2]) [%],Decrease (Rattus norvegicus [5]),logP [6],Change (Rattus norvegicus [7]) [%],Change (Rattus norvegicus [8]) [%],inhibition in vivo at 100 mg/kg (Rattus norvegicus [9]) [%],inhibition in vivo at 100 mg/kg (Rattus norvegicus [10]) [%],Decrease (Rattus norvegicus [11]) [%],inhibition (Rattus norvegicus [16]),further results
COc1ccc2c(c1)c(CC(=O)O)c(C)n2C(=O)c1ccc(Cl)cc1 [INDOMETHACIN],84,inactive,–,–,–,–,–,–,–,IC50 (Mononuclear cell line): 300 nM; IC50 [1]: 1200 nM; inhibition in vivo at 1 mg/kg (Rattus norvegicus [3]): 48%; inhibition in vivo at 1 mg/kg (Rattus norvegicus [4]): 45%
CC(C)(OCc1ncc(-c2ccc(Cl)cc2)o1)C(=O)O,40,–,0.15,-10,3,36,24,17,–,–
CC(C)(OCc1cnc(-c2ccc(Cl)cc2)o1)C(=O)O,33,inactive,0.11,11,16,42,41,–,–,–
CC(C)(OCc1ccn(-c2ccc(Cl)cc2)n1)C(=O)O,46,–,0,–,–,–,–,30,–,Change (Rattus norvegicus [12]): 90%; Change (Rattus norvegicus [13]): 13%; inhibition in vivo at 50 mg/kg (Rattus norvegicus [14]): 48%; inhibition in vivo at 50 mg/kg (Rattus norvegicus [15]): 32%
CC(C)(OCc1coc2ccc(Cl)cc12)C(=O)O,–,inactive,-0.54,–,–,–,–,–,inactive,–
CC(C)(OCc1coc(-c2ccc(Cl)cc2)n1)C(=O)O,84,–,0.23,52,19,59,44,40,–,–
C[C@@H]1C[C@H]2[C@@H]3CCC4=CC(=O)C=C[C@]4(C)[C@@]3(F)[C@@H](O)C[C@]2(C)[C@@]1(O)C(=O)CO [DEXAMETHASONE],–,–,–,–,–,–,–,–,–,Inhibition (Rattus norvegicus [17]): 95% and 98%
CC(C)(OCc1csc(-c2ccc(Cl)cc2)n1)C(=O)O,81,–,0.66,–,–,–,–,16,–,–
Cc1oc(-c2ccc(Cl)cc2)nc1COC(C)(C)C(=O)O,67,inactive,0.52,60,2,65,54,–,–,–
Cn1cc(-c2ccc(Cl)cc2)nc1COC(C)(C)C(=O)O,–,inactive,0.08,–,–,–,–,–,inactive,–
CC(C)(OCc1cc2cc(Cl)ccc2o1)C(=O)O,39,inactive,-0.57,–,–,–,–,–,–,–
CC(C)(OCc1cc(-c2ccc(Cl)cc2)[nH]n1)C(=O)O,–,inactive,0.36,–,–,–,–,–,inactive,–
CC(C)(OCc1cccc(-c2ccc(Cl)cc2)n1)C(=O)O,–,inactive,0.69,–,–,–,–,–,inactive,–
CC(C)(OCc1ncsc1-c1ccc(Cl)cc1)C(=O)O,–,inactive,0.23,–,–,–,–,–,inactive,–
CC(C)(OCc1cnn(-c2ccc(Cl)cc2)c1)C(=O)O,76,–,0.04,–,–,–,–,37,–,Change (Rattus norvegicus [12]): 180%; Change (Rattus norvegicus [13]): 70%; inhibition in vivo at 50 mg/kg (Rattus norvegicus [14]): 15%; inhibition in vivo at 50 mg/kg (Rattus norvegicus [15]): 18%
CC(C)(OCc1cc(-c2ccc(Cl)cc2)no1)C(=O)O,72,–,0.36,73,47,60,47,37,–,–
CC(C)(OCc1nc(-c2ccc(Cl)cc2)co1)C(=O)O,69,–,0.15,68,19,63,39,9,–,–
CC(C)(OCc1scnc1-c1ccc(Cl)cc1)C(=O)O,–,inactive,0.23,–,–,–,–,–,inactive,–
CC(C)(OCc1cc(-c2ccc(Cl)cc2)on1)C(=O)O,64,–,0.46,140,41,24,42,34,–,–
CC(C)(OCc1ccc(-c2ccc(Cl)cc2)nn1)C(=O)O,–,inactive,-0.15,–,–,–,–,–,inactive,–
